pKi: −log10 of the molar value.
Molecular target: T1, Membrane-bound transcription factor site-1 protease (Homo sapiens, UniProt Q14703)
T1 sequence (Q14703 whole entry): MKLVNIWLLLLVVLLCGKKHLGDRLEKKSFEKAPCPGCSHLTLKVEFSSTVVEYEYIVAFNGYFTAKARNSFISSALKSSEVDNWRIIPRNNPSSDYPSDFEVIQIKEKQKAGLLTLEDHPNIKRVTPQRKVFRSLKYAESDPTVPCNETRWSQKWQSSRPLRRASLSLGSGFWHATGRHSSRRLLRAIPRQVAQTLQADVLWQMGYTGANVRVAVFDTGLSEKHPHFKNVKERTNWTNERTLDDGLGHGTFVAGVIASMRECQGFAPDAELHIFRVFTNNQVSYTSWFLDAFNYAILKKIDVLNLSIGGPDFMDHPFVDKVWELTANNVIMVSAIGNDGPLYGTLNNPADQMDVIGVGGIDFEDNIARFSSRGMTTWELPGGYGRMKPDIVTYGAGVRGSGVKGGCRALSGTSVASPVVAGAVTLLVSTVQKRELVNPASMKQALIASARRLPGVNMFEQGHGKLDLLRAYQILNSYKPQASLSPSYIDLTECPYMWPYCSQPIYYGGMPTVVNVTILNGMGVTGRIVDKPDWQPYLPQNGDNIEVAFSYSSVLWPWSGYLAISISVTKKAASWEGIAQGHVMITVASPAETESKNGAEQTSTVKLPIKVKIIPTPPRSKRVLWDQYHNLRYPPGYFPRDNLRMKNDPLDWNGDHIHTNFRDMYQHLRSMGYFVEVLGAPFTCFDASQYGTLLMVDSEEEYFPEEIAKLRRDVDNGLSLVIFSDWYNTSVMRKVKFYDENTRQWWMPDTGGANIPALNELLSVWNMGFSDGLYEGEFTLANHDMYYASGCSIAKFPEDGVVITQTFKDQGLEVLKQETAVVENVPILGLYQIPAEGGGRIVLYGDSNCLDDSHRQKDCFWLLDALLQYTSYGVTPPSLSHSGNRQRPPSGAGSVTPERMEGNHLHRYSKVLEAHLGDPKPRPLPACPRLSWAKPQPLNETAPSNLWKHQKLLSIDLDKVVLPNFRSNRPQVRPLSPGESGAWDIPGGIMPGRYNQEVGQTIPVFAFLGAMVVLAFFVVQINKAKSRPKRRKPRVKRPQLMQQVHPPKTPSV
Test: Inhibition of human recombinant soluble Kexin isozyme 1
In short: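 Recombinant soluble human SKI-1 (activity normalized to 10 pmol Abz-peptide released per µL per h, 37 °C). Only the E-form was tested, at varying concentrations, with quenched fluorogenic Abz-Q-GPC251–263-Tyx substrate in Tris/Mes/2 mM CaCl2 buffer at 37 °C. RFU (ex 320/em 420 nm) were read from 0–6 h and converted to cleavage rates. Ki came from Dixon plots at 0.1, 0.05 and 0.025 mM substrate.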

| Structure (SMILES) | pKi |
| --- | --- |
| CC(C)[C@H](NC(=O)COc1ccccc1/N=N/c1ccccc1OCC(=O)N[C@H](C(=O)OCc1ccccc1)C(C)C)C(=O)OCc1ccccc1 | 3.90 |
| CC(C)[C@H](NC(=O)COc1ccccc1/N=N/c1ccccc1OCC(=O)N[C@H](C(=O)O)C(C)C)C(=O)O | 4.12 |
| O=C(O)CNC(=O)COc1ccccc1/N=N/c1ccccc1OCC(=O)NCC(=O)O | 3.58 |

Continued, values first:

| pKi | Structure (SMILES) |
| --- | --- |
| 4.93 | O=C(COc1ccccc1/N=N/c1ccccc1OCC(=O)N[C@@H](Cc1ccccc1)C(=O)OCc1ccccc1)N[C@@H](Cc1ccccc1)C(=O)OCc1ccccc1 |
| 3.65 | O=C(COc1ccccc1/N=N/c1ccccc1OCC(=O)N[C@@H](Cc1ccccc1)C(=O)O)N[C@@H](Cc1ccccc1)C(=O)O |
| 3.85 | O=C(COc1ccccc1/N=N/c1ccccc1OCC(=O)N[C@@H](Cc1ccccc1)C(=O)N[C@@H](Cc1ccccc1)C(=O)O)N[C@@H](Cc1ccccc1)C(=O)N[C@@H](Cc1ccccc1)C(=O)O |

Source: BindingDB's records for doi:10.1016/j.bmcl.2010.04.101 (Indian Institute of Technology, 2010)
